This is an account of results in ChEMBL document CHEMBL4017520, “Discovery, Structure-Activity Relationship, and Antiparkinsonian Effect of a Potent and Brain-Penetrant Chemical Series of Positive Allosteric Modulators of Metabotropic Glutamate Receptor 4” (J Med Chem, 2017).

The target in data set [1] is T1, Metabotropic glutamate receptor 4 (Homo sapiens, UniProt Q14833). In words: Positive allosteric modulation of recombinant human mGlu4 receptor expressed in HEK293 cells co-expressing chimeric G protein assessed as increase in EC20 glutamate-induced […]. Format: functional, cell-based.
Data set [2] in a line: Half life in Sprague-Dawley rat at 1 mg/kg, iv administered as single dose by LC-MS/MS analysis. Format: ADME, organism-based. To be noted: in vivo. Put shortly: (§1)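 Single iv dose, 1 mg/kg in rat or 2 mg/kg in mouse; plasma PK parameters derived; brain/plasma ratio taken at 1 h postdose (rat) or 30 min postdose (mouse). Mean of 3 rats; 2 mice for mouse Cmax and brain/plasma.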

A short description of data set [3]: Plasma clearance in Sprague-Dawley rat at 1 mg/kg, iv administered as single dose by LC-MS/MS analysis. Format: ADME, organism-based. Put shortly:
as §1

Data set [4] is described as follows: Ratio of drug level in Sprague-Dawley rat brain to plasma at 1 mg/kg, iv after 1 hr post dose administered as single dose by LC-MS/MS analysis. The class given is ADME, organism-based. Conditions: read-out: BPR. Put shortly: as §1
Data set [5] is described as follows: Ratio of drug level in C57BL/6 mouse brain to plasma at 2 mg/kg, iv administered as single dose measured after 30 mins by LC-MS/MS analysis. The class given is ADME, organism-based. To be noted: read-out: BPR. Put shortly: as §1
The nature of data set [6]: Cmax in Sprague-Dawley rat plasma at 10 mg/kg, ip administered as single dose by LC-MS/MS analysis. The class given is ADME, organism-based. Also noted: dose 10 mg/kg, route intraperitoneal. Put shortly:
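Rats dosed ip at 10 or 30 mg/kg. Plasma Cmax, Tmax, half-life and AUC0–inf were determined. Brain concentration was measured 30 min postdose, and brain/plasma ratio was taken at 30 min. Values are the mean (±SEM) of 3 rats.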

The nature of data set [7]: Cmax in Sprague-Dawley rat plasma at 10 mg/kg, po administered as single dose by LC-MS/MS analysis. Further details: dose 10 mg/kg, route oral. The class given is ADME, organism-based. Put shortly: (§2)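 Rats given a single oral dose of 10 mg/kg. The first plasma sample was taken at 15 min, and sampling continued to 24 h postdose. Brain was sampled at 30 min. Values are the mean (±SEM) of 3 rats.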

Data set [8] is described as follows: Tmax in Sprague-Dawley rat plasma at 30 mg/kg, ip administered as single dose by LC-MS/MS analysis. The class given is ADME, organism-based. Put shortly: (§3)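 Single-dose plasma PK after ip (10 or 30 mg/kg) or oral (10 mg/kg) dosing in rats, and oral 10 mg/kg dosing in mice. […] Values are mean ±SEM of 3 rats or 2 mice.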
Data set [9] can be described thus: Tmax in Sprague-Dawley rat plasma at 10 mg/kg, po administered as single dose by LC-MS/MS analysis. Format: ADME, organism-based. Put shortly:
as §3

The nature of data set [10]: Tmax in C57BL/6 mouse plasma at 10 mg/kg, po administered as single dose by LC-MS/MS analysis. Format: ADME, organism-based. Put shortly:
as §3

A short description of data set [11]: Half life in Sprague-Dawley rat plasma at 10 mg/kg, po administered as single dose by LC-MS/MS analysis. Format: ADME, organism-based. Put shortly:
(§4)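 Single dose ip (10 or 30 mg/kg, rat) or oral (10 mg/kg, rat or mouse); plasma Cmax, Tmax, half-life, AUC0−inf derived; brain concentration and brain/plasma ratio at 30 min postdose. Mean of 3 rats or 2 mice.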

Data set [12] can be described thus: AUC (0 to infinity) in Sprague-Dawley rat plasma at 10 mg/kg, po administered as single dose by LC-MS/MS analysis. The class given is ADME, organism-based. Further details: dose 10 mg/kg, time infinity, route oral. Put shortly:
as §2

A short description of data set [13]: Ratio of drug level in Sprague-Dawley rat brain to plasma at 10 mg/kg, ip after 30 mins post dose administered as single dose by LC-MS/MS analysis. Format: ADME, organism-based. Conditions: read-out: BPR. Put shortly:
as §4

The nature of data set [14]: Ratio of drug uptake in Sprague-Dawley rat brain at 10 mg/kg, ip to EC50 for rat mGlu4 receptor expressed in HEK293 cells. Put shortly:
(§5)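 Rats received a single ip or oral dose. Brain concentration was measured 30 min postdose, mean of 3 rats, and divided by the EC50 measured in cell lines overexpressing rat mGluR4.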

Data set [15] is described as follows: Ratio of drug uptake in Sprague-Dawley rat brain at 30 mg/kg, ip to EC50 for rat mGlu4 receptor expressed in HEK293 cells. Put shortly: as §5
The nature of data set [16]: Protein binding in Sprague-Dawley rat brain at 10 uM by rapid equilibrium dialysis. The class given is ADME, tissue-based. To be noted: read-out: PB (converted).
The nature of data set [17]: Plasma concentration in Sprague-Dawley rat at 30 mg/kg, ip after 30 mins. The class given is ADME, organism-based. Put shortly: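 Rats dosed 30 mg/kg ip; plasma sampled over time, brain measured at 30 and 60 min; brain/plasma ratio averaged over 30 and 60 min.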
The nature of data set [18]: Drug uptake in Sprague-Dawley rat brain at 30 mg/kg, ip after 120 mins. Format: ADME, organism-based. To be noted: read-out: Drug uptake.
Data set [19] can be described thus: Ratio of fraction unbound in Sprague-Dawley rat brain at 30 mg/kg, ip after 30 mins to EC50 for rat mGlu4 receptor expressed in HEK293 cells.
The subject of data set [20] is Rattus norvegicus. In words: Toxicity in 6-OHDA induced parkinsonian motor deficit Sprague-Dawley rat model assessed as induction of overacting rearing behavior up to 30 mg/kg, ip. The class given is organism-based. Conditions: in vivo.
Data set [21] relates to Rattus norvegicus. In words: Toxicity in 6-OHDA induced parkinsonian motor deficit Sprague-Dawley rat model assessed as induction of overacting rearing behavior up to 30 mg/kg, ip in presence of L-dopa. The class given is organism-based. To be noted: in vivo.
The target in data set [22] is T1, Metabotropic glutamate receptor 4. In words: Positive allosteric modulation of recombinant human mGlu4 receptor expressed in HEK293 cells co-expressing chimeric Gi/Gq assessed as increase in EC20 glutamate-induced calcium flux preincubated for 10 mins followed by glutamate addition measured for 3 mins by Fluo4-AM dye based fluorescence assay relative to control. Format: functional, cell-based.

The species named for data set [23] is Rattus norvegicus. In words: Activity at NMDA glutamate receptor in rat cerebral cortex at 10 uM. Put shortly:
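Inhibition of orthosteric ligand binding to NMDA, AMPA and kainate receptors on rat cerebral cortex membranes, tested up to 10 μM.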

Data set [24] addresses D(1A) dopamine receptor (Homo sapiens) (UniProt P21728). In words: Antagonist activity at D1 receptor (unknown origin) at 10 uM.
Data set [25] has as its target D(2) dopamine receptor (Homo sapiens) (UniProt P14416). In words: Antagonist activity at D2L receptor (unknown origin) at 10 uM.
Data set [26] has as its system Mus musculus. In words: Anti-parkinson's activity in ip dosed C57BL/6 mouse assessed as reversal of haloperidol-induced catalepsy after 40 mins. The class given is functional, organism-based.
The target in data set [27] is Metabotropic glutamate receptor 5 (Homo sapiens) (UniProt P41594). In words: Activity at human mGlu5 receptor expressed in HEK293 cells co-expressing Gi/Gq assessed as effect on EC20/EC80 glutamate-induced intracellular calcium level up to 10 uM preincubated for 10 mins followed by glutamate addition measured for 3 mins by Fluo4-AM dye based fluorescence assay. The class given is functional, cell-based. Put shortly: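 HEK-293 cells were electroporated with the human mGluR plus a promiscuous or chimeric G protein and cultured 24 h, then serum-starved 3 h. Cells were loaded 1.5 h with 1 μM Fluo4-AM in HBSS/HEPES buffer with probenecid and 0.1% BSA. Compound was added for 10 min, then glutamate at EC20 (PAM) or EC80 (NAM), and fluorescence (ex 485/em 525) was read for 3 min.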

The source made the active and inactive calls. The rule behind the calls is not given here.

T1 sequence (Q14833 whole entry): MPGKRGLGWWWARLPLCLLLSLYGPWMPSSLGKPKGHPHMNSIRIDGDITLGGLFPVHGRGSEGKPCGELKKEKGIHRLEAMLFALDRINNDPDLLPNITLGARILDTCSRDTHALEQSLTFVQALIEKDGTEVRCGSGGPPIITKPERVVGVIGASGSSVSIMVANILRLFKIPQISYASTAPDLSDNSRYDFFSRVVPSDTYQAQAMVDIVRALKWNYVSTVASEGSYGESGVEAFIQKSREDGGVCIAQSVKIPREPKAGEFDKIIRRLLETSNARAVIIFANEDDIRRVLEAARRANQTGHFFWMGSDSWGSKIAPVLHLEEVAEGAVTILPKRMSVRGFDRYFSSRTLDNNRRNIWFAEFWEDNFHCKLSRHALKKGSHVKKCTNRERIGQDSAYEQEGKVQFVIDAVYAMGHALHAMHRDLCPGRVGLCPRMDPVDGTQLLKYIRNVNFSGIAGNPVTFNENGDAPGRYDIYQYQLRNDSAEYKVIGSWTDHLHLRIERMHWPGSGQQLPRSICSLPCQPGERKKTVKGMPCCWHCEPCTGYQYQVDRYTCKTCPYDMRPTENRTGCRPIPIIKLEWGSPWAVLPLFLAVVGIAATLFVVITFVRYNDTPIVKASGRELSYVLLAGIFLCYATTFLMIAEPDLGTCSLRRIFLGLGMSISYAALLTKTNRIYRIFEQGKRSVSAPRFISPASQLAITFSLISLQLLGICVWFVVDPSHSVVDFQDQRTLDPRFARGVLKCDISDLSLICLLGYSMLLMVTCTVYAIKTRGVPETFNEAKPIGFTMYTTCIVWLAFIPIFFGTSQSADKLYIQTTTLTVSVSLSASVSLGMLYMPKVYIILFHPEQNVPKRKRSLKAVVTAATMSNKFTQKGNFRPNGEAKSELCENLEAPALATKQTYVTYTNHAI
Metabotropic glutamate receptor 5 (Homo sapiens), sequence (P41594 21-1212 limits assumed): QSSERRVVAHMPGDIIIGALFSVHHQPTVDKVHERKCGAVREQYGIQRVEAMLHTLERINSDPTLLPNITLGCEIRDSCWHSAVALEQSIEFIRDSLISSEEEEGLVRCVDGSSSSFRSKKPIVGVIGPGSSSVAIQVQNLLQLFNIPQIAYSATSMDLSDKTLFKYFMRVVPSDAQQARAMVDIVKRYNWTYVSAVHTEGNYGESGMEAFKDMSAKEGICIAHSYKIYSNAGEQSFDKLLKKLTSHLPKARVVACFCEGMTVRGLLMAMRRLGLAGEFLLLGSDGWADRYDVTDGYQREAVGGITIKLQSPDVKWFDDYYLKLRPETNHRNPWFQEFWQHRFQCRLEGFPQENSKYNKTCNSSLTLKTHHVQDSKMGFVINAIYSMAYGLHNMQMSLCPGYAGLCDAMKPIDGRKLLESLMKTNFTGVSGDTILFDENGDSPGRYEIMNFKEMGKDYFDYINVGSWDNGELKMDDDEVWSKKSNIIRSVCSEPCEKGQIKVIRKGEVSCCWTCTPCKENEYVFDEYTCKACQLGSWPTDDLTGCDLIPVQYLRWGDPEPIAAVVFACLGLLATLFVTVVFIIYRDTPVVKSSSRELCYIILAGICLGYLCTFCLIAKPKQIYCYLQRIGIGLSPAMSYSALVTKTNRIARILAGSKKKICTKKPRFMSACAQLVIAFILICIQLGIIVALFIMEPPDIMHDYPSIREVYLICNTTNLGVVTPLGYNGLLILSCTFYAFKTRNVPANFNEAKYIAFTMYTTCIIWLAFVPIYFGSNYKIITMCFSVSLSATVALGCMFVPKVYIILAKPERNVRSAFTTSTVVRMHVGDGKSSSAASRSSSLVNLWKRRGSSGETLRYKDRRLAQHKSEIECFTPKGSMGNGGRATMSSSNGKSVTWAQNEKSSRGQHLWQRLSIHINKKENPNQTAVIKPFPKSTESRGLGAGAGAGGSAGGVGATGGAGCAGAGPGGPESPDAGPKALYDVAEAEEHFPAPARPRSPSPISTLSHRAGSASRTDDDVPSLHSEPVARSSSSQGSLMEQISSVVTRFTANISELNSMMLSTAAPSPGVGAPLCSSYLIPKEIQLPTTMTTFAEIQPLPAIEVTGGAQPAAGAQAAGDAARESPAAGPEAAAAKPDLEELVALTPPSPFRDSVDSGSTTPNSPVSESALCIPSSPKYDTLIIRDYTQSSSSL
D(2) dopamine receptor (Homo sapiens), sequence (P14416 whole entry): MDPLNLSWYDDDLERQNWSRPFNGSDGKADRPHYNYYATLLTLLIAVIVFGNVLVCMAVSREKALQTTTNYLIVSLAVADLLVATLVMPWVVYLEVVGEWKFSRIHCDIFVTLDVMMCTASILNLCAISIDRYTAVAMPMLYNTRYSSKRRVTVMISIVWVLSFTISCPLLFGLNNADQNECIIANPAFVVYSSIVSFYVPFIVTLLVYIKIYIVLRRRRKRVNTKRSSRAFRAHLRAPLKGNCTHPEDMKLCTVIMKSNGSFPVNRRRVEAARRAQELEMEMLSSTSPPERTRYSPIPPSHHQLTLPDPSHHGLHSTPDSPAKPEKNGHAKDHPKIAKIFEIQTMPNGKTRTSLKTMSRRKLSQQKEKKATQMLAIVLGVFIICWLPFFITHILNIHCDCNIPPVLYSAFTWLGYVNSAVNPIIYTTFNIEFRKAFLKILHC
D(1A) dopamine receptor (Homo sapiens), sequence (P21728 whole entry): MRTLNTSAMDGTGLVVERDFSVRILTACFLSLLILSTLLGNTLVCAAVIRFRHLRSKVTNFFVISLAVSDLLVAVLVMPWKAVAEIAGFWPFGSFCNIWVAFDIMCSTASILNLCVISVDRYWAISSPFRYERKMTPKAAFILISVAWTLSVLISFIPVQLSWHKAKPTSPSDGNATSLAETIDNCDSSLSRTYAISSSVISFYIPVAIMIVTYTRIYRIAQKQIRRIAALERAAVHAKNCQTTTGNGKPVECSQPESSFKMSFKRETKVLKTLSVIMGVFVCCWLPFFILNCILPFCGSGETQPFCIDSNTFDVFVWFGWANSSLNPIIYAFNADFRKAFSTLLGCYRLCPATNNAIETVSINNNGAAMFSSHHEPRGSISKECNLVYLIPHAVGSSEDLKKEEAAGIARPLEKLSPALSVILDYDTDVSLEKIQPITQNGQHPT

With `O/N=c1\cc(-c2cc3cccn3cn2)oc2ccc(OCCN3CCOCC3)cc12` [listing 1 of 2 here], the EC50 in data set [1] came to 70 nM. For the same molecule, the half-life was 44 min in [2] and 438 min in data set [11]. The clearance in [3] is 113 mL/min/kg. Further, the Kp at 1 h in data set [4] came out at 3.3. Moreover, the Kp at 0.5 h in data set [5] came out at 3.6; in data set [13], 3.1. Further, the Cmax was determined as 1500 ng/mL in [6] and 135 ng/mL in data set [7]. For the same molecule, the Tmax in [8] is 15 min; in data set [9], 20 min; in data set [10], 30 min. This molecule gave an AUC(0-inf) in [12] of 903 ng·h/mL. Besides, the Ratio in data set [14] is reported as 3.6; in data set [15] it was 14.5; in data set [19], 14.5. Further, the fraction unbound at 10 µM in data set [16] was 0.0076. In [17], this molecule showed a concentration at 0.5 h of 7400 ng/mL. Also, the concentration at 2 h in data set [18] came to 1740 ng/g. Moreover, the Activity result in data set [20] and in [21] was “Non-Toxic” throughout.

As for `O/N=c1\cc(-c2cc3cccn3cn2)oc2ccc(OCCN3CCOCC3)cc12` [listing 2 of 2 here], in data set [22], the Emax amounted to 77%. For the same molecule, the result in data set [23], in data set [24], in data set [25] and in data set [27] was inactive. For the same molecule, the Activity entry in data set [26] is “Dose-dependent effect”.
